Results on 21 molecules are retold here after ChEMBL document CHEMBL3124838, “Discovery of 6-aryl-azabenzimidazoles that inhibit the TBK1/IKK-ε kinases” (Bioorg Med Chem Lett, 2014).

Each structure is given as a SMILES string.

Assay [1] has as its target T1, Serine/threonine-protein kinase TBK1 (Homo sapiens, UniProt Q9UHD2).
T1 sequence (Q9UHD2 whole entry): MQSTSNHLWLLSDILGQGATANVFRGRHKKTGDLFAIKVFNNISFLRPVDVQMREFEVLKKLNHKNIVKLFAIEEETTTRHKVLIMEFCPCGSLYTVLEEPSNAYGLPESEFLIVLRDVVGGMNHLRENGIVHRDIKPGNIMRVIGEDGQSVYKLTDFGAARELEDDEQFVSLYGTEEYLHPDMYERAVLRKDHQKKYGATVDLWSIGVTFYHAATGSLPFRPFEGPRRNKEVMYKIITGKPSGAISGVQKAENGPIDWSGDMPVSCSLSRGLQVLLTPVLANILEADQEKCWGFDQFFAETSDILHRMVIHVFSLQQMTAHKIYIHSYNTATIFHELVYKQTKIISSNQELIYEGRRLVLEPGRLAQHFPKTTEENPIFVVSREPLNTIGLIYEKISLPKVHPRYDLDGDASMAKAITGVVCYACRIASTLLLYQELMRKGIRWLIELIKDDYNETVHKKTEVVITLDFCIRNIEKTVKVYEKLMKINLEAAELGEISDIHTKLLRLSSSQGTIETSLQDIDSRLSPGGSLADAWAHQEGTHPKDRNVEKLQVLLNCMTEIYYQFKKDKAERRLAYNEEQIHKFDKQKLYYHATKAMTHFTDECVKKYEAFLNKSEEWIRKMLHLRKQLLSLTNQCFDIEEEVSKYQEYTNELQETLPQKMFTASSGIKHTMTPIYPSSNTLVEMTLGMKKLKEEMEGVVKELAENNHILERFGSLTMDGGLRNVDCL
Put plainly: Inhibition of recombinant full-length TBK1 (unknown origin) using CK1tide as substrate by microfluidic mobility shift assay.

Another assay deals with Aurora kinase B (Homo sapiens, UniProt Q96GD4). The experiment in a line: Inhibition of aurora B (unknown origin).
Assay [2] deals with T1, Serine/threonine-protein kinase TBK1. Put plainly: Inhibition of TBK1 in HEK293 cells after 4.5 hrs by ISRE-luciferase reporter gene assay in presence of poly I:C. Type of assay: cell-based. Background: In a reporter assay the amount or activity of a reporter protein is the signal.
Assay [3] concerns the target Cyclin-dependent kinase 2 (Homo sapiens, UniProt P24941). Put plainly: Inhibition of CDK2 (unknown origin).
For assay [4], the target named is T2, Inhibitor of nuclear factor kappa-B kinase subunit epsilon (Homo sapiens, UniProt Q14164).
T2 sequence (Q14164 whole entry): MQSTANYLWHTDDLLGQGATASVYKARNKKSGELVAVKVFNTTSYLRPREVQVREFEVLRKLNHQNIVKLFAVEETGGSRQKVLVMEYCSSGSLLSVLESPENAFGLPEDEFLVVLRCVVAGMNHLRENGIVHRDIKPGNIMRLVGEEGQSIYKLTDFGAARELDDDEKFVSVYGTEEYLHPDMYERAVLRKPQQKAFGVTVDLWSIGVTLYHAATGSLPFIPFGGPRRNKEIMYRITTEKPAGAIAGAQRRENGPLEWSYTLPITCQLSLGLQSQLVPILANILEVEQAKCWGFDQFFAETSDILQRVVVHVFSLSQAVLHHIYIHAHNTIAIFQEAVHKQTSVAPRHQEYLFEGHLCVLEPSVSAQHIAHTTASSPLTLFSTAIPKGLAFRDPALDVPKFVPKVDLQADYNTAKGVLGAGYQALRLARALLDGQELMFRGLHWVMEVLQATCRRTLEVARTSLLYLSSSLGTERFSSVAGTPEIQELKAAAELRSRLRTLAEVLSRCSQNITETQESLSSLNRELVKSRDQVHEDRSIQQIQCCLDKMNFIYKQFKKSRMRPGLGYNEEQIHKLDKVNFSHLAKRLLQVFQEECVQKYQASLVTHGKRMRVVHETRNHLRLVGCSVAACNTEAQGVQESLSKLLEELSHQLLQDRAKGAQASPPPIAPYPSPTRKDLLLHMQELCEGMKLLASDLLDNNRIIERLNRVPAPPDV
Put plainly: Inhibition of IKK-epsilon (unknown origin) using 5FAM-AKELDQGSLCTpSFVGTLQ-NH2 as substrate by microfluidic mobility shift assay. Put shortly: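 Recombinant IKK-ε (4 nM) in HEPES buffer with 1.5 µM 5FAM-labelled peptide substrate, ATP at its K_M, and 10 mM MgCl2. The 10-point titration used half-log serial dilutions. Reactions ran at room temperature for a set time, were quenched with EDTA-containing HEPES, and were read by microfluidic mobility shift. Percent inhibition came from the ratio of phosphorylated to total peptide.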

Aurora kinase B, sequence (Q96GD4 whole entry): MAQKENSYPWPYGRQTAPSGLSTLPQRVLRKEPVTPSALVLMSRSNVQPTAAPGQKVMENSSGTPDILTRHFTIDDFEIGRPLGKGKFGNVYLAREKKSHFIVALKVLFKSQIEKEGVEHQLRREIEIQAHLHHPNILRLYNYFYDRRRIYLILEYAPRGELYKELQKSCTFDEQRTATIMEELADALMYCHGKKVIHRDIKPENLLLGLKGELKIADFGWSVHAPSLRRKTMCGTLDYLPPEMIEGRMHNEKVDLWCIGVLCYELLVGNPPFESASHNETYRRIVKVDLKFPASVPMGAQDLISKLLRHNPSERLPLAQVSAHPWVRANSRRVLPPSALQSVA

As a reminder, the IC50 is the concentration at which inhibition is half-maximal. Take `O=C(O)c1ccc(-c2cnc3nc(-c4ccc(OCCN5CCCCC5)cc4)[nH]c3c2)cc1`: the half-maximal inhibitory concentration (IC50) in assay [1] was 0.859 µM.
Take `COc1ccc(-c2nc3c(OCCCNC(=O)C4CCCC4)c(-c4csc(C(=O)O)c4)cnc3[nH]2)cc1`: the IC50 is 1.3 µM at Aurora kinase B; greater than 3 µM in assay [2]; greater than 30 µM in assay [3]; 0.46 µM in assay [1]; 1.1 µM in assay [4].
For `CCC(C)CNC(=O)c1cc(-c2cnc3[nH]c(-c4ccc(OC)cc4)nc3c2)cs1` (stereo not given) the same measures were 2.82 µM, 0.089 µM, greater than 30 µM, 0.219 µM and 1.09 µM.
The like results for `COc1ccc(-c2nc3c(NCCCNC(=O)C4CCCC4)c(-c4nc(C(=O)NCC(C)C)cs4)cnc3[nH]2)cc1` were, in that order, 2.47 µM, 0.128 µM, greater than 30 µM, 0.388 µM and 3.23 µM.
On to `COc1ccc(-c2nc3ncc(-c4ccc(C(=O)O)s4)cc3[nH]2)cc1`, for which the IC50 in assay [2] was greater than 30 µM; in assay [1], 0.256 µM; in assay [4], 0.867 µM.
`COc1ccc(-c2nc3ncc(-c4cc(C(=O)O)co4)cc3[nH]2)cc1`: the 50% inhibitory concentration (IC50) in assay [2] was greater than 30 µM; in assay [1] it was 1.05 µM; in assay [4] it was 11.6 µM.
In the case of `CNC(=O)c1cc(-c2cnc3nc(-c4ccc(OC)cc4)[nH]c3c2)cs1`, the results for the IC50 in assay [2], in assay [1] and in assay [4] were 0.851 µM, 0.203 µM and 2.56 µM, respectively.
`COCCNC(=O)c1cc(-c2cnc3[nH]c(-c4ccc(OC)cc4)nc3c2)cs1`: the IC50 was 1.38 µM against Aurora kinase B; 0.17 µM in assay [2]; greater than 30 µM in assay [3]; 0.098 µM in assay [1]; 0.412 µM in assay [4].
As for `COc1ccc(-c2nc3cc(-c4csc(C#N)c4)cnc3[nH]2)cc1`, the IC50 in assay [1] and in assay [4] was greater than 30 µM each time.
`COc1ccc(-c2nc3c(NCCCNC(=O)C4CCCC4)c(C(N)=S)cnc3[nH]2)cc1`: the IC50 on Aurora kinase B is 0.889 µM; in assay [2], 0.165 µM; in assay [3] it was greater than 30 µM; in assay [1], 0.046 µM; in assay [4], 0.448 µM.
`CNc1c(-c2ccc(C(=O)O)s2)cnc2[nH]c(-c3ccc(OC)cc3)nc12`: the IC50 in assay [1] was 1.04 µM; in assay [4] it was 3.3 µM.
For `COc1ccc(-c2nc3c(OCCCNC(=O)C4CCCC4)c(Br)cnc3[nH]2)cc1`, the IC50 was 0.156 µM on Aurora kinase B, greater than 30 µM in assay [3], 0.759 µM in assay [1] and greater than 30 µM in assay [4].
With `COc1ccc(-c2nc3cc(-c4csc(C(C)=O)c4)cnc3[nH]2)cc1`, the half-maximal inhibitory concentration (IC50) against Aurora kinase B was 12.1 µM; in assay [2], 1.78 µM; in assay [3], greater than 30 µM; in assay [1] it was 0.65 µM; in assay [4], 6.75 µM.
As for `COc1ccc(-c2nc3cc(-c4cc(C(=O)O)cs4)cnc3[nH]2)cc1`, the IC50 is greater than 30 µM in assay [2], 0.129 µM in assay [1] and 0.395 µM in assay [4].
Regarding `COc1ccc(-c2nc3cc(-c4csc(C(=O)NCC(C)(C)CO)c4)cnc3[nH]2)cc1`, the 50% inhibitory concentration (IC50) was 1.68 µM against Aurora kinase B; 0.136 µM in assay [2]; greater than 30 µM in assay [3]; 0.1 µM in assay [1]; 0.33 µM in assay [4].
In the case of `COc1ccc(-c2nc3cc(-c4csc(C(N)=O)c4)cnc3[nH]2)cc1`, the IC50 at Aurora kinase B worked out at 2.3 µM; in assay [2], 0.268 µM; in assay [3], 0.984 µM; in assay [1], 0.03 µM; in assay [4], 0.205 µM.
As to `COc1cc2ncn(-c3cc(OCc4ccccc4S(C)(=O)=O)c(C#N)s3)c2cc1OC` [GSK-319347A], the IC50 at Aurora kinase B was greater than 5.32 µM; in assay [2], 0.072 µM; in assay [3], greater than 30 µM; in assay [1], 0.093 µM; in assay [4] it was 0.469 µM.
Take `COc1ccc(-c2nc3ncc(-c4csc(C(=O)O)c4)cc3[nH]2)cc1`: the IC50 is greater than 30 µM in assay [2], 0.049 µM in assay [1] and 0.114 µM in assay [4].
For `CNc1c(-c2ccc(C(=O)O)cc2)cnc2nc(-c3ccc(OC)cc3)[nH]c12`, the half-inhibitory concentration (IC50) in assay [1] stood at 1.8 µM.
For `COc1ccc(-c2nc3c(NCCCNC(=O)C4CCCC4)c(-c4nc(C(=O)O)cs4)cnc3[nH]2)cc1`, the IC50 against Aurora kinase B is 0.299 µM; in assay [2], 2.17 µM; in assay [3], 13.6 µM; in assay [1] it was 0.036 µM; in assay [4], 0.158 µM.
In the case of `COc1ccc(-c2nc3c(NCCCNC(=O)C4CCCC4)c(-c4nc(C(N)=O)cs4)cnc3[nH]2)cc1`, the IC50 at Aurora kinase B stood at 0.284 µM; in assay [2] it was 0.007 µM; in assay [3] it was 1.45 µM; in assay [1] it was 0.009 µM; in assay [4] it was 0.042 µM.
